From ChEMBL document CHEMBL3808356, “Dihydrochelerythrine and its derivatives: Synthesis and their application as potential G-quadruplex DNA stabilizing agents” (Bioorg Med Chem, 2016)
Active and inactive are the calls of the source. The calls are words filed in the database; no cut-off is given here.

Tests used:
[1] = Antiproliferative activity against human HCT116 cells assessed as reduction in cell viability at 15 uM after 72 hrs by MTT assay relative to control; type: functional, HCT-116
In short: (§1)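 Human cancer lines from ATCC, cultured per supplier instructions; ~5000 cells/well seeded 24 h before treatment at 37 °C, CO2. Exposed to vehicle (0.5% DMSO) or serially diluted compound (0.1 to 15 or 20 µM) for 72 h at 37 °C. MTT 100 µg added, 4 h at 37 °C; formazan dissolved in DMSO, absorbance 570 nm. Percent inhibition vs vehicle wells; triplicate, mean ± SEM.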

MDA-MB-231 [2] = test: Antiproliferative activity against human MDA-MB-231 cells assessed as reduction in cell viability at 15 uM after 72 hrs by MTT assay relative to control; type: functional; in short: as §1
[3] = (§2) Antiproliferative activity against human HCT116 cells assessed as reduction in cell viability at 20 uM after 72 hrs by MTT assay relative to control; type: functional; conditions: HCT-116, 72 h; in short: as §1
MDA-MB-231 [4] = test: Antiproliferative activity against human MDA-MB-231 cells assessed as reduction in cell viability at 20 uM after 72 hrs by MTT assay relative to control; type: functional; conditions: MDA-MB-231, 72 h; in short: as §1
A-431 [5] = test: Antiproliferative activity against human A431 cells assessed as reduction in cell viability at 20 uM after 72 hrs by MTT assay relative to control; type: functional; conditions: A-431, 72 h; in short: as §1
[6] = Binding affinity to c-myc G-quadruplex DNA (unknown origin) by UV-visible absorption spectroscopic analysis
In short: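 UV–vis titration, 225–600 nm, 10 mm cuvette. Ligand at 30 µM in 100 mM KCl, 10 mM lithium cacodylate pH 7.2 was titrated to saturation with c-MYC DNA pre-annealed in the same buffer (95 °C 5 min, slow cooling). Binding constant from a half-reciprocal fit; mean of 3 independent experiments.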

[7] = Binding affinity to c-myc G-quadruplex DNA (unknown origin) incubated for 30 mins by Taq DNA polymerase stop assay
In short: (§3)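 Taq polymerase stop assay. 32P-labelled primer plus 50 nM cold primer annealed to 100 nM template carrying c-MYC quadruplex or mutated c-MYC sequence. Ligand 0–80 µM, 30 min at room temperature, then 0.5 U Taq, 55 °C for 30 min. Products run on 15% denaturing PAGE and phosphorimaged. Normalised % stop product plotted against ligand concentration; IC50 is 50% stop. Two independent experiments.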

[8] = Binding affinity to c-myc G-quadruplex DNA (unknown origin) assessed as stabilization of preformed parallel topology up to 5 molar equivalents by circular dichroism spectroscopic analysis in absence of metal ion
In short: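 Ligand added from a 5 mM DMSO stock up to 5 equiv. Scanned 220–320 nm, 1.0 mm cuvette, 100 nm/min, 25 °C. Each spectrum is the average of 3 scans.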

[9] = Binding affinity to c-Kit1 G-quadruplex DNA (unknown origin) assessed as stabilization of preformed parallel topology up to 5 molar equivalents by circular dichroism spectroscopic analysis in absence of metal ion
In short: (§4)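 CD titration of promoter quadruplex DNA (12.5 µM strand) in 50 mM Tris-HCl pH 7.2, no added monovalent cations. Ligand from 5 mM DMSO stock added stepwise by molar equivalents. Spectra 220–320 nm, 1 mm path, 25 °C, 100 nm/min, 2 s response, average of 3 scans. Ellipticity change at ~260 nm (positive) and ~240 nm (negative) followed.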

[10] = Binding affinity to c-myc G-quadruplex DNA (unknown origin) assessed as change in melting temperature at 50 uM by circular dichroism spectroscopic analysis
In short: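 CD melting: c-MYC DNA 10 µM strand in 10 mM lithium cacodylate pH 7.2, 1 mM KCl, 99 mM LiCl. Annealed 95 °C 5 min, cooled slowly to room temperature, then 5 equiv ligand (50 µM) added and incubated overnight. Ellipticity at 263 nm, 20–95 °C at 1 °C/min. Sigmoidal Boltzmann fit; ΔTm = Tm(DNA+ligand) − Tm(DNA).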

[11] = Binding affinity to c-Kit1 G-quadruplex DNA (unknown origin) assessed as change in melting temperature at 50 uM by circular dichroism spectroscopic analysis
In short: (§5)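 CD melting of 10 µM DNA strand in 10 mM lithium cacodylate pH 7.2 with 90 mM LiCl and 10 mM KCl (c-KIT1 and duplex). c-KIT1 annealed at 95 °C for 5 min, slowly cooled, then given 5 equiv ligand (50 µM) overnight. Ellipticity read at 263 nm, 1 °C/min from 15–95 °C for c-KIT1. Sigmoidal Boltzmann fit. ΔTm = Tm(DNA+ligand) − Tm(DNA).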

[12] = Binding affinity to duplex DNA (unknown origin) assessed as change in melting temperature at 50 uM by circular dichroism spectroscopic analysis; in short: as §5
[13] = Binding affinity to c-myc DNA mutant (unknown origin) up to 80 uM incubated for 30 mins by Taq DNA polymerase stop assay; in short: as §3
HCT-116 = test: as §2; type: functional; in short: as §1
HeLa = test: Antiproliferative activity against human HeLa cells at 0.1 to 20 uM after 72 hrs by MTT assay; type: functional, cell-based; in short: as §1
A549 = test: Antiproliferative activity against human A549 cells at 0.1 to 20 uM after 72 hrs by MTT assay; type: functional, cell-based; in short: as §1
PC-3 = test: Antiproliferative activity against human PC3 cells at 0.1 to 20 uM after 72 hrs by MTT assay; type: functional, cell-based; in short: as §1
A-431 [14] = test: Antiproliferative activity against human A431 cells assessed as reduction in cell viability at 15 uM after 72 hrs by MTT assay relative to control; type: functional, cell-based; in short: as §1
[15] = Binding affinity to c-myc G-quadruplex DNA (unknown origin) assessed as stabilization of preformed parallel topology at 1 to 6 molar equivalents by circular dichroism spectroscopic analysis in absence of metal ion; in short: as §4
[16] = Binding affinity to telomeric DNA (unknown origin) assessed as change in melting temperature at 50 uM by circular dichroism spectroscopic analysis in presence of K+ ion
In short: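 CD melting: telomeric DNA 10 µM in 10 mM lithium cacodylate pH 7.2 with 10 mM KCl, 90 mM LiCl, plus ligand. Ellipticity followed against temperature; ΔTm taken as Tm with ligand minus Tm of DNA alone.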

SMILES | inhibition at 20 µM (MDA-MB-231 [4]) | inhibition at 20 µM (A-431 [5]) | Activity [9] | ΔTm [10] | Activity (HeLa) | Activity (A549) | Activity (PC-3) | inhibition (A-431 [14]) | other results
COc1ccc2c(c1OC)C(CC(C)=O)N(C)c1c-2ccc2cc3c(cc12)OCO3 (single isomer, unassigned; (+)) [listing 1 of 2 here] | – | – | – | – | – | – | – | – | inhibition (INH) [1]: 47.84%; inhibition (INH) (MDA-MB-231 [2]): 24.3%
COc1cccc2c1C(=O)c1c(O)c3c(c(O)c1C2=O)C[C@@](O)(C(=O)CO)C[C@@H]3O[C@H]1C[C@H](N)[C@H](O)[C@H](C)O1 [DOXORUBICIN] | 92.7% | 98.1% | – | – | – | – | – | – | inhibition at 20 µM [3]: 98%
COc1ccc2c(c1OC)CN(C)c1c-2ccc2cc3c(cc12)OCO3 [DIHYDROCHELERYTHRINE] | 8.65% | 30.4% | Active | 24 °C | inactive | inactive | inactive | – | K [6]: 5.5 ×10⁵ /M; Activity [7]: Dose-dependent effect; IC50 [7]: 5.8 µM; Activity [8]: Active; ΔTm [11]: 17.6 °C; ΔTm [12]: -1 °C; Activity [13]: inactive; inhibition (HCT-116): inactive
COc1ccc2c(c1OC)C(CC(C)=O)N(C)c1c-2ccc2cc3c(cc12)OCO3 (stereo in doubt) [listing 1 of 2 here] | – | – | – | – | inactive | inactive | inactive | inactive | –
COc1ccc2c(c1OC)C(CC(C)=O)N(C)c1c-2ccc2cc3c(cc12)OCO3 (racemic) [listing 1 of 2 here] | – | – | – | – | – | – | – | – | inhibition at 15 µM ([1]; Homo sapiens, HCT-116, 72 h): 28.7%; inhibition at 15 µM (MDA-MB-231 [2]; Homo sapiens, MDA-MB-231, 72 h): 16.1%
COc1ccc2c(c[n+](C)c3c4cc5c(cc4ccc23)OCO5)c1OC [CHELERYTHRINE] | 100% | 100% | Active | 19.6 °C | – | – | – | – | K [6]: 7.35 ×10⁵ /M; Activity [7]: Dose-dependent effect; IC50 [7]: 6.6 µM; Activity [8]: Active; ΔTm [11]: 24.3 °C; ΔTm [12]: 0.1 °C; Activity [13]: inactive; inhibition at 20 µM [3]: 100%
COc1ccc2c(c1OC)C(CC(C)=O)N(C)c1c-2ccc2cc3c(cc12)OCO3 (stereo in doubt) [listing 2 of 2 here] | – | – | – | – | – | – | – | – | inhibition (INH) [1]: 36.88%; inhibition (INH) (MDA-MB-231 [2]): 20.81%
COc1ccc2c(c1OC)C(CC(C)=O)N(C)c1c-2ccc2cc3c(cc12)OCO3 (racemic) [listing 2 of 2 here] | – | – | inactive | 2.6 °C | inactive | inactive | inactive | inactive | Activity [15]: Active; ΔTm [16]: 1 °C
COc1ccc2c(c1OC)C(CC(C)=O)N(C)c1c-2ccc2cc3c(cc12)OCO3 (single isomer, unassigned; (+)) [listing 2 of 2 here] | – | – | – | – | inactive | inactive | inactive | inactive | –
